Data reported in publication PMC9273292 (Journal of Ethnopharmacology, 2022).

Columns and labels:
CCK-8 cytotoxicity assay = type: cell-based; settings: human, HRT-18 cells
How it was run: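 Viability of HRT-18 cells is read by CCK-8 per the kit protocol. Cells are kept in RPMI 1640 with 10% FBS, sodium pyruvate, NEAA and 0.025M HEPES at 37 °C, 5% CO2. Run in triplicate. CC50 comes from a four-parameter log(inhibitor) vs response fit of mean values.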

HCoV-OC43 [1] = experiment: Cytopathic effect; type: cell-based, human coronavirus OC43; settings: 100 TCID50, 72 hpi, two-fold serial dilutions
How it was run: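 Confluent cell monolayers are infected with 100 TCID50 HCoV-OC43 (titre by Reed-Muench) and given two-fold serial dilutions of test compound. At 72 hpi, CPE (lysis, rounding, vacuolization) is scored by phase-contrast microscopy; absence of CPE is taken as activity. Remdesivir is the positive control.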

HCoV-OC43 [2] = experiment: Antibody-based EC50 assay; type: cell-based, human coronavirus OC43; settings: CC50/EC50, HRT-18 cells
How it was run: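 HRT-18 cells (RPMI 1640, 10% FBS, 37 °C, 5% CO2) infected with HCoV-OC43 and treated with test compound. Viral nucleocapsid is detected with an anti-OC43 nucleocapsid antibody. Run in triplicate. EC50 comes from a four-parameter log(inhibitor) vs response fit of mean values. SI = CC50/EC50.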

HCoV-OC43 [3] = experiment: Immunofluorescence analysis of HCoV-OC43 nucleocapsid in infected HRT-18 cells; type: cell-based, human coronavirus OC43; settings: 4 μM, 48 hpi
HCoV-OC43 [4] = experiment: Transmission electron microscopy of infected HRT-18 cells; type: cell-based, human coronavirus OC43; settings: 4 μM, 48 hpi
How it was run: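 HRT-18 monolayers are inoculated with 100 TCID50 HCoV-OC43 for 2 h at 37 °C. Inoculum is then replaced by RPMI 1640 with 2% FBS containing test compound or DMSO. At 48 hpi, virus particles are examined by negative staining under transmission electron microscopy.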

[5] = target: recombinant SARS-CoV-2 PLpro (Severe acute respiratory syndrome coronavirus 2, UniProt P0DTD1); experiment: PLpro inhibition assay; type: biochemical
[6] = target: SARS-CoV-2 Nsp14N7 methyltransferase (Severe acute respiratory syndrome coronavirus 2, UniProt P0DTD1); experiment: Nsp14N7-MTase inhibition assay; type: biochemical
Mpro [7] = settings: cited from earlier work
Mpro [8] = settings: SARS-CoV-2 model; ref Alhadrami et al., 2021; cited from earlier work

Compound | CC50 (CCK-8 cytotoxicity assay) | inhibition of CPE caused by HCoV-OC43 infection (HCoV-OC43 [1]) | Selective index (SI) (HCoV-OC43 [2]) | fluorescence signal of virus particles (HCoV-OC43 nucleocapsid) (HCoV-OC43 [3]) | viral particles in infected cells under TEM (HCoV-OC43 [4]) | IC50 [5] | IC50 [6] | concentration inhibiting Mpro activity by competitive inhibition (Mpro [7]) | concentration inhibiting Mpro activity (Mpro [8])
C=C(C)[C@@H]1CC[C@]2(C(=O)O)CC[C@]3(C)[C@H](CC[C@@H]4[C@@]5(C)CC[C@H](O)C(C)(C)[C@@H]5CC[C@]43C)[C@@H]12 [Compound 1, betulinic acid] | 19.4 µM | showed antiviral activity | 8.04 | substantially reduced the fluorescence signal of virus particles | no viral particles were detected | 2.03 µM | 1.12 µM | 10 µmol/L | 14.55 µmol/L
C[C@H]1[C@H](C)CC[C@]2(C)CC[C@]3(C)C(=CC[C@@H]4[C@@]5(C)CC[C@H](O)C(C)(C)[C@@H]5CC[C@]43C)[C@H]12 [Compound 2, α-amyrin] | 24 µM | showed antiviral activity | 6.03 |  |  |  |  |  | 
O=C1C[C@@H](c2ccc(O)cc2)Oc2cc(O)cc(O)c21 [Compound 5, naringenin] |  | showed antiviral activity |  |  |  |  |  |  | 
O=C1C[C@@H](c2ccc(O)c(O)c2)Oc2cc(O)cc(O)c21 [Compound 8, eriodictyol] |  | showed antiviral activity |  |  |  |  |  |  | 
O=c1c(O)c(-c2ccc(O)c(O)c2)oc2cc(O)cc(O)c12 [Compound 11, quercetin] | 34 µM | showed antiviral activity | 7.29 |  |  |  |  |  | 
